Experimental data reported in ChEMBL document CHEMBL3045942, “Design, synthesis, and anti-tobacco mosaic virus (TMV) activity of phenanthroindolizidines and their analogues” (2012).

Experiments:
Assay type in all cases: functional
Tobacco mosaic virus [1] = experiment: Antiviral activity against Tobacco mosaic virus (TMV) inoculated in 5-6 growth stage leaf assessed as inhibition effect at 100 ug/mL at 25 degC after 72 hr by half-leaf method
Method in brief: (§1)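 Half-leaf assay on fresh leaves of Nicotiana tabacum var. Xanthi nc at the 5–6 growth stage. Leaves were rub-inoculated with leaf juice (TMV 5.88 × 10−2 μg mL−1) and cut in halves along the main vein. One half was immersed in compound solution and the other in double-distilled water for 20 min, then kept at 25 °C for 72 h. Inhibition % = (mean control lesions − mean treated lesions)/mean control lesions × 100. At least 3 replicates.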

Tobacco mosaic virus [2] = experiment: In vivo antiviral activity against Tobacco mosaic virus (TMV) inoculated left side of Nicotiana tabacum L. leaves assessed as inactivation effect at 500 ug/mL co-incubated with virus measured after 3 to 4 days
Method in brief: (§2)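 Inactivation test in N. tabacum var. Xanthi nc. Virus was mixed with an equal volume of compound solution for 30 min and the mixture inoculated on the left leaf half. The right half received a solvent–virus mixture as control. Local lesions were counted 3–4 days after inoculation. Inhibition % was calculated from mean lesion numbers of control versus treated halves. Three replicates.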

Tobacco mosaic virus [3] = experiment: Antiviral activity against Tobacco mosaic virus (TMV) inoculated in 5-6 growth stage leaf assessed as inhibition effect at 500 ug/mL at 25 degC after 72 hr by half-leaf method; method in brief: as §1
Tobacco mosaic virus [4] = experiment: In vivo antiviral activity against Tobacco mosaic virus (TMV) inoculated right side of Nicotiana tabacum L. leaves assessed as protection effect at 100 ug/mL preincubated 12 hr before viral challenge measured after 3 to 4 days
Method in brief: (§3)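 Protective test on same-age growing Xanthi nc tobacco leaves. Compound solution was smeared on the left half and solvent on the right half as control. After 12 h, leaves were inoculated with TMV applied by brush. Inhibition % = (mean control lesions − mean treated lesions)/mean control lesions × 100. Three replicates.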

Tobacco mosaic virus [5] = experiment: In vivo antiviral activity against Tobacco mosaic virus (TMV) inoculated left side of Nicotiana tabacum L. leaves assessed as inactivation effect at 100 ug/mL co-incubated with virus measured after 3 to 4 days; method in brief: as §2
Tobacco mosaic virus [6] = experiment: In vivo antiviral activity against Tobacco mosaic virus (TMV) pre-inoculated Nicotiana tabacum L. leaves assessed as curative effect at 100 ug/mL measured after 3 to 4 days
Method in brief: (§4)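 Curative test on same-age growing Xanthi nc leaves. Whole leaves were first inoculated with TMV (6.0 × 10−3 mg mL−1), then washed with water and dried. Compound solution was smeared on the left half and solvent on the right half as control. Local lesions were counted 3–4 days after inoculation, and inhibition % was derived from mean lesion numbers. Three replicates.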

Tobacco mosaic virus [7] = experiment: In vivo antiviral activity against Tobacco mosaic virus (TMV) pre-inoculated Nicotiana tabacum L. leaves assessed as curative effect at 500 ug/mL measured after 3 to 4 days; method in brief: as §4
Tobacco mosaic virus [8] = experiment: In vivo antiviral activity against Tobacco mosaic virus (TMV) inoculated right side of Nicotiana tabacum L. leaves assessed as protection effect at 500 ug/mL preincubated 12 hr before viral challenge measured after 3 to 4 days; method in brief: as §3

COc1ccc2c3c(c4cc(OC)c(OC)cc4c2c1)C[C@H]1CCCN1C3 [(-)-ANTOFINE]
inhibition at 100 µg/mL (Tobacco mosaic virus [1]): 27.4%
Activity (Tobacco mosaic virus [2]): 42.7%
inhibition at 500 µg/mL (Tobacco mosaic virus [3]): 52.8%
Activity (Tobacco mosaic virus [4]): 20.4%
Activity (Tobacco mosaic virus [5]): 15.3%
Activity (Tobacco mosaic virus [6]): 19.4%
Activity (Tobacco mosaic virus [7]): 46%
Activity (Tobacco mosaic virus [8]): 45.5%

COc1ccc2c3c(c4cc(OC)c(OC)cc4c2c1)CN1CCC[C@@H]1C3
inhibition at 100 µg/mL (Tobacco mosaic virus [1]): 32.9%
Activity (Tobacco mosaic virus [2]): 48.9%
inhibition at 500 µg/mL (Tobacco mosaic virus [3]): 56.5%
Activity (Tobacco mosaic virus [4]): 31.7%
Activity (Tobacco mosaic virus [5]): 23.6%
Activity (Tobacco mosaic virus [6]): 24.5%
Activity (Tobacco mosaic virus [7]): 44.7%
Activity (Tobacco mosaic virus [8]): 60.5%

COc1ccc2c3c(c4cc(OC)c(OC)cc4c2c1)[C@@H](O)[C@H]1CCCN1C3
inhibition at 100 µg/mL (Tobacco mosaic virus [1]): 21.6%
Activity (Tobacco mosaic virus [2]): 38.5%
inhibition at 500 µg/mL (Tobacco mosaic virus [3]): 43.5%
Activity (Tobacco mosaic virus [4]): 7.3%
Activity (Tobacco mosaic virus [5]): 14.2%
Activity (Tobacco mosaic virus [6]): 10.2%
Activity (Tobacco mosaic virus [7]): 34.9%
Activity (Tobacco mosaic virus [8]): 39.6%

COc1cc2c3c(c4cc(OC)c(OC)cc4c2cc1OC)NC[C@H]1CCCN1C3
inhibition at 100 µg/mL (Tobacco mosaic virus [1]): 23.1%
Activity (Tobacco mosaic virus [2]): 31.5%
inhibition at 500 µg/mL (Tobacco mosaic virus [3]): 40.4%
Activity (Tobacco mosaic virus [4]): 33.7%
Activity (Tobacco mosaic virus [5]): 12.6%
Activity (Tobacco mosaic virus [6]): 28.7%
Activity (Tobacco mosaic virus [7]): 44.6%
Activity (Tobacco mosaic virus [8]): 46.5%

NC(=O)c1ncn([C@@H]2O[C@H](CO)[C@@H](O)[C@H]2O)n1 [RIBAVIRIN]
inhibition at 100 µg/mL (Tobacco mosaic virus [1]): 12.5%
Activity (Tobacco mosaic virus [2]): 33.8%
inhibition at 500 µg/mL (Tobacco mosaic virus [3]): 40%
Activity (Tobacco mosaic virus [4]): 7.5%
Activity (Tobacco mosaic virus [5]): 9.8%
Activity (Tobacco mosaic virus [6]): 8.2%
Activity (Tobacco mosaic virus [7]): 36.7%
Activity (Tobacco mosaic virus [8]): 38.9%

COc1ccc2c3c(c4cc(OC)c(OC)cc4c2c1)CN1CCC[C@H]1[C@H]3O
inhibition at 100 µg/mL (Tobacco mosaic virus [1]): 29.6%
Activity (Tobacco mosaic virus [2]): 32.4%
inhibition at 500 µg/mL (Tobacco mosaic virus [3]): 45.2%
Activity (Tobacco mosaic virus [4]): 24.5%
Activity (Tobacco mosaic virus [5]): 0%
Activity (Tobacco mosaic virus [6]): 17.2%
Activity (Tobacco mosaic virus [7]): 40%
Activity (Tobacco mosaic virus [8]): 41.3%

COc1cc2c3c(c4cc(OC)c(OC)cc4c2cc1OC)[C@@H](O)[C@H]1CCCN1C3
inhibition at 100 µg/mL (Tobacco mosaic virus [1]): 23%
Activity (Tobacco mosaic virus [2]): 49.2%
inhibition at 500 µg/mL (Tobacco mosaic virus [3]): 51.2%
Activity (Tobacco mosaic virus [4]): 26.5%
Activity (Tobacco mosaic virus [5]): 26.7%
Activity (Tobacco mosaic virus [6]): 32.8%
Activity (Tobacco mosaic virus [7]): 43.4%
Activity (Tobacco mosaic virus [8]): 53.9%

COc1cc2c3c(c4cc(OC)c(OC)cc4c2cc1OC)C(=O)N1CCC[C@H]1C3
inhibition at 100 µg/mL (Tobacco mosaic virus [1]): 30.9%
Activity (Tobacco mosaic virus [2]): 37%
inhibition at 500 µg/mL (Tobacco mosaic virus [3]): 48.1%
Activity (Tobacco mosaic virus [4]): 23.4%
Activity (Tobacco mosaic virus [5]): 20.5%
Activity (Tobacco mosaic virus [6]): 14.8%
Activity (Tobacco mosaic virus [7]): 30.1%
Activity (Tobacco mosaic virus [8]): 43.5%

COc1ccc2c3c(c4cc(OC)c(OC)cc4c2c1)CN1CCC[C@@H]1[C@@H]3O
inhibition at 100 µg/mL (Tobacco mosaic virus [1]): 33.1%
Activity (Tobacco mosaic virus [2]): 51.2%
inhibition at 500 µg/mL (Tobacco mosaic virus [3]): 47.7%
Activity (Tobacco mosaic virus [4]): 30.2%
Activity (Tobacco mosaic virus [5]): 33.3%
Activity (Tobacco mosaic virus [6]): 27.8%
Activity (Tobacco mosaic virus [7]): 56.2%
Activity (Tobacco mosaic virus [8]): 54.4%

COc1cc2cc(CN3CCC[C@H]3C)c3cc(OC)c(OC)cc3c2cc1OC
inhibition at 100 µg/mL (Tobacco mosaic virus [1]): 0%
Activity (Tobacco mosaic virus [2]): 25.2%
inhibition at 500 µg/mL (Tobacco mosaic virus [3]): 29.8%
Activity (Tobacco mosaic virus [4]): 13.1%
Activity (Tobacco mosaic virus [5]): 0%
Activity (Tobacco mosaic virus [6]): 0%
Activity (Tobacco mosaic virus [7]): 25.8%
Activity (Tobacco mosaic virus [8]): 39.6%

COc1cc2cc(C(=O)N3CCC[C@H]3C)c3cc(OC)c(OC)cc3c2cc1OC
inhibition at 100 µg/mL (Tobacco mosaic virus [1]): 15.3%
Activity (Tobacco mosaic virus [2]): 31.3%
inhibition at 500 µg/mL (Tobacco mosaic virus [3]): 38.4%
Activity (Tobacco mosaic virus [4]): 18.9%
Activity (Tobacco mosaic virus [5]): 9.6%
Activity (Tobacco mosaic virus [6]): 6.2%
Activity (Tobacco mosaic virus [7]): 30.1%
Activity (Tobacco mosaic virus [8]): 43.3%

COc1cc2c3c(c4cc(OC)c(OC)cc4c2cc1OC)NC(=O)[C@H]1CCCN1C3
inhibition at 100 µg/mL (Tobacco mosaic virus [1]): 20%
Activity (Tobacco mosaic virus [2]): 34.9%
inhibition at 500 µg/mL (Tobacco mosaic virus [3]): 32.2%
Activity (Tobacco mosaic virus [4]): 19.7%
Activity (Tobacco mosaic virus [5]): 21.2%
Activity (Tobacco mosaic virus [6]): 18.9%
Activity (Tobacco mosaic virus [7]): 35.7%
Activity (Tobacco mosaic virus [8]): 36.4%

COc1cc2c3c(c4cc(OC)c(OC)cc4c2cc1OC)C(=O)n1cccc1C3
inhibition at 100 µg/mL (Tobacco mosaic virus [1]): 0%
Activity (Tobacco mosaic virus [2]): 22.6%
inhibition at 500 µg/mL (Tobacco mosaic virus [3]): 15.3%
Activity (Tobacco mosaic virus [4]): 5.3%
Activity (Tobacco mosaic virus [5]): 8.5%
Activity (Tobacco mosaic virus [6]): 0%
Activity (Tobacco mosaic virus [7]): 17.5%
Activity (Tobacco mosaic virus [8]): 21.5%

COc1cc2c3c(c4cc(OC)c(OC)cc4c2cc1OC)CN1CCC[C@@H]1C3 [TYLOPHORINE]
inhibition at 100 µg/mL (Tobacco mosaic virus [1]): 21.1%
Activity (Tobacco mosaic virus [2]): 39%
inhibition at 500 µg/mL (Tobacco mosaic virus [3]): 49.7%
Activity (Tobacco mosaic virus [4]): 22.5%
Activity (Tobacco mosaic virus [5]): 15.1%
Activity (Tobacco mosaic virus [6]): 26.4%
Activity (Tobacco mosaic virus [7]): 44.2%
Activity (Tobacco mosaic virus [8]): 47.6%

COc1ccc2c3c(c4cc(OC)c(OC)cc4c2c1)[C@H](O)[C@@H]1CCCN1C3
inhibition at 100 µg/mL (Tobacco mosaic virus [1]): 23%
Activity (Tobacco mosaic virus [2]): 24.8%
inhibition at 500 µg/mL (Tobacco mosaic virus [3]): 51.2%
Activity (Tobacco mosaic virus [4]): 0%
Activity (Tobacco mosaic virus [5]): 0%
Activity (Tobacco mosaic virus [6]): 0%
Activity (Tobacco mosaic virus [7]): 19.3%
Activity (Tobacco mosaic virus [8]): 21.2%

CNCC(=O)N[C@@H](CO)C(=O)N[C@H]1[C@H](O)[C@@H](O)[C@H](n2ccc(N)nc2=O)O[C@@H]1C(N)=O [NINGNANMYCIN]
inhibition at 100 µg/mL (Tobacco mosaic virus [1]): 30.4%
Activity (Tobacco mosaic virus [2]): 68.5%
inhibition at 500 µg/mL (Tobacco mosaic virus [3]): 71.4%
Activity (Tobacco mosaic virus [4]): 25.2%
Activity (Tobacco mosaic virus [5]): 37.7%
Activity (Tobacco mosaic virus [6]): 18.9%
Activity (Tobacco mosaic virus [7]): 56%
Activity (Tobacco mosaic virus [8]): 66.6%

COc1cc2c3c(c4cc(OC)c(OC)cc4c2cc1OC)[C@H](O)[C@@H]1CCCN1C3
inhibition at 100 µg/mL (Tobacco mosaic virus [1]): 34.7%
Activity (Tobacco mosaic virus [2]): 57.8%
inhibition at 500 µg/mL (Tobacco mosaic virus [3]): 62.4%
Activity (Tobacco mosaic virus [4]): 20%
Activity (Tobacco mosaic virus [5]): 32.9%
Activity (Tobacco mosaic virus [6]): 30.6%
Activity (Tobacco mosaic virus [7]): 61.9%
Activity (Tobacco mosaic virus [8]): 63.7%

COc1ccc2c3c(c4cc(OC)c(OC)cc4c2c1)C[C@@H]1CCCN1C3 [HYPOESTESTATIN 1]
inhibition at 100 µg/mL (Tobacco mosaic virus [1]): 30.5%
Activity (Tobacco mosaic virus [2]): 51.1%
inhibition at 500 µg/mL (Tobacco mosaic virus [3]): 60.2%
Activity (Tobacco mosaic virus [4]): 28.4%
Activity (Tobacco mosaic virus [5]): 37.2%
Activity (Tobacco mosaic virus [6]): 26.7%
Activity (Tobacco mosaic virus [7]): 55.5%
Activity (Tobacco mosaic virus [8]): 56.4%

COc1cc2c3c(c4cc(OC)c(OC)cc4c2cc1OC)NC[C@@H]1CCCN1C3
inhibition at 100 µg/mL (Tobacco mosaic virus [1]): 18.5%
Activity (Tobacco mosaic virus [2]): 42.5%
inhibition at 500 µg/mL (Tobacco mosaic virus [3]): 50%
Activity (Tobacco mosaic virus [4]): 28.5%
Activity (Tobacco mosaic virus [5]): 20.3%
Activity (Tobacco mosaic virus [6]): 22.7%
Activity (Tobacco mosaic virus [7]): 44.6%
Activity (Tobacco mosaic virus [8]): 53.6%
